{"source": "ChEMBL document CHEMBL1765008", "about": "“Fused heterocyclic amido compounds as anti-hepatitis C virus agents” (Bioorg Med Chem, 2011)"}
{"test_system": "Hepatitis C virus", "experiment": "Antiviral activity against Hepatitis C virus assessed as inhibition of viral replication after 24 hrs by cell based luciferase reporter gene assay", "type": "functional, organism-based", "conditions": "Hepacivirus hominis, 72 h, in the assay text read “after 3 days” for “after 24 hrs”", "method_in_brief": "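Subgenomic HCV RNA replicon cells carrying luciferase (LucNeo#2), maintained in DMEM with 10% FBS, antibiotics and 1 mg/ml geneticin. Seeded at 50,000 cells/ml without geneticin and incubated 24 h. Medium then replaced with medium containing serial compound dilutions for 3 days. Cells washed with PBS and lysed for 10 min; luciferase activity in the lysate read by luminometer.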", "units": {"EC50": "µM"}}
{"smiles": "CCCCn1c(=O)c2ccccc2c2cc(C(O)(C(F)(F)F)C(F)(F)F)ccc21", "EC50": 3.2}
{"smiles": "CCCCn1c(=O)c2cc(OC)ccc2c2c(OC)c(C(O)(C(F)(F)F)C(F)(F)F)cc(OC)c21", "EC50": 6.1}
{"smiles": "CCCCn1c(=O)c2cc(OC)ccc2c2cc(C(O)(C(F)(F)F)C(F)(F)F)c3c(c21)OCO3", "EC50": 0.05}
{"smiles": "CCCCn1c(=O)c2ccccc2c2c(OC)c(C(O)(C(F)(F)F)C(F)(F)F)ccc21", "EC50": 7.2}
{"smiles": "CCCCn1c(=O)c2c(OC)cccc2c2cc(C(O)(C(F)(F)F)C(F)(F)F)ccc21", "EC50": 9.96}
{"smiles": "CCCCn1c(=O)c2ccccc2c2cc(C(O)(C(F)(F)F)C(F)(F)F)c(OC)cc21", "EC50": 3.4}
{"smiles": "CCCCn1c(=O)c2ccccc2c2cc(C(O)(C(F)(F)F)C(F)(F)F)c(F)cc21", "EC50": 5.3}
{"smiles": "CCCCn1c(=O)c2ccccc2c2cc(C(O)(C(F)(F)F)C(F)(F)F)cc(F)c21", "EC50": 2.4}
{"smiles": "CCCCn1c(=O)c2ccccc2c2cc(C(O)(C(F)(F)F)C(F)(F)F)c(C)cc21", "EC50": 5.6}
{"smiles": "CCCCn1c(=O)c2ccccc2c2cc(C(O)(C(F)(F)F)C(F)(F)F)cc(C)c21", "EC50": 2.1}
{"smiles": "CCCCn1c(=O)c2ccccc2c2cc(C(O)(C(F)(F)F)C(F)(F)F)cc(OC)c21", "EC50": 1.1}
{"smiles": "CCCCn1c(=O)c2cc(OC)ccc2c2cc(C(O)(C(F)(F)F)C(F)(F)F)ccc21", "EC50": 0.98}
{"smiles": "CCCCn1c(=O)c2ccc(OC)cc2c2cc(C(O)(C(F)(F)F)C(F)(F)F)ccc21", "EC50": 16.6}
{"smiles": "CCCCn1c(=O)c2cccc(OC)c2c2cc(C(O)(C(F)(F)F)C(F)(F)F)ccc21", "EC50": 5}
{"smiles": "CCCCn1c(=O)c2ccccc2c2c(OC)c(C(O)(C(F)(F)F)C(F)(F)F)cc(OC)c21", "EC50": 5.7}
{"smiles": "CCCCn1c(=O)c2ccccc2c2cc(C(O)(C(F)(F)F)C(F)(F)F)c(OC)c(OC)c21", "EC50": 2.6}
{"smiles": "CCCCn1c(=O)c2cc(OC)ccc2c2cc(C(O)(C(F)(F)F)C(F)(F)F)c(OC)cc21", "EC50": 0.18}
{"smiles": "CCCCn1c(=O)c2cc(OC)ccc2c2cc(C(O)(C(F)(F)F)C(F)(F)F)cc(OC)c21", "EC50": 0.51}
{"smiles": "CCCCn1c(=O)c2cc(OC)ccc2c2cc(C(O)(C(F)(F)F)C(F)(F)F)c(OC)c(OC)c21", "EC50": 1.8}
{"smiles": "CCCCn1c(=O)c2ccccc2c2cc(C(O)(C(F)(F)F)C(F)(F)F)c3c(c21)OCO3", "EC50": 0.29}
{"smiles": "CCCCn1c(=O)c2cc3c(cc2c2cc(C(O)(C(F)(F)F)C(F)(F)F)ccc21)OCO3", "EC50": 2.3}
{"smiles": "CCCCn1c(=O)c2ccccc2c2c(OC)c(C(O)(C(F)(F)F)C(F)(F)F)c3c(c21)OCO3", "EC50": 9.8}
{"smiles": "CCCCn1c(=O)c2cc(OC)ccc2c2c(OC)c(C(O)(C(F)(F)F)C(F)(F)F)c3c(c21)OCO3", "EC50": 12}
{"smiles": "CCCCn1c(=O)c2cc3c(cc2c2cc(C(O)(C(F)(F)F)C(F)(F)F)c4c(c21)OCO4)OCO3", "EC50": 1.73}
{"smiles": "COCCn1c(=O)c2ccccc2c2cc(C(O)(C(F)(F)F)C(F)(F)F)ccc21", "EC50": 5.4}
{"smiles": "O=c1c2ccccc2c2cc(C(O)(C(F)(F)F)C(F)(F)F)ccc2n1Cc1ccc2ccccc2c1", "EC50": 8.8}
{"test_system": "Bovine viral diarrhea virus 1", "experiment": "Antiviral activity against Bovine viral diarrhea virus assessed as inhibition of viral replication after 24 hrs by cell based luciferase reporter gene assay", "type": "functional, organism-based", "conditions": "Bovine viral diarrhea virus isolates and strains", "units": {"EC50": "µM"}}
{"smiles": "Cc1ncc2c3ccccc3n(C)c2c1C", "EC50": 0.0035}
